Reference: paper PMC11224971 (The Oncologist, 2024)

Columns and labels:
Format in all cases: in vivo, human
[1] = test system: relapsed or refractory advanced solid tumors harboring deleterious genetic alterations in the DDR pathway; experiment: NCI-COG Pediatric MATCH phase II subprotocol; conditions: 135 mg/m^2/dose BID oral
Procedure, shortened: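 Relapsed/refractory pediatric solid tumors (incl. CNS, non-Hodgkin lymphoma, histiocytosis) assigned by centralized tumor sequencing showing a deleterious BRCA1/2, RAD51C/D or ATM alteration, without germline subtraction or LOH analysis. Oral tablets 135 mg/m²/dose (max 225 mg/dose) twice daily, given continuously in 28-day cycles. Primary endpoint was objective response.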

[2] = Steady-state pharmacokinetics in plasma, cycle 1 day 8
Procedure, shortened: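 Plasma was sampled at steady state on cycle 1, day 8, after oral 135 mg/m²/dose BID. AUCSS was calculated by linear trapezoidal approximation through the day-8 24-hour dosing interval. The 24 h concentration was assumed equal to the predose concentration. CLSS was calculated as dose/AUCSS. Cmax, Tmax and t½ were also reported.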

[3] = Pediatric MATCH arm H: safety and tolerability

In the case of `O=C(c1cc(Cc2n[nH]c(=O)c3ccccc23)ccc1F)N1CCN(C(=O)C2CC2)CC1` [Olaparib], the “Objective response (complete + partial response)” value ([1]; 6 patients enrolled) is reported as “no responses”, the “Median duration assessments, OS” value ([1]; 6 patients, 95% CI: 0.8-NA) is reported as 2.5 months (95% CI: 0.8-NA) and the “Median duration assessments, PFS” value ([1]; Kaplan-Meier, 6 patients, 95% CI: 0.4-NA) is reported as 1.5 months (95% CI: 0.4-NA). The “Response assessment, PD (number of patients, %)” value ([1]; RECIST 1.1, 6 patients evaluated for efficacy) was 3 (50%), the “Clearance at steady state, mean ± SD” value ([2]; dose/AUCSS, dose level 1, 135 mg/m^2 BID oral tablet, n = 3) was 4.1 ± 3.6 L/h/m^2 and the AUC(0-t) ([2]; human, plasma, po, 135 mg/m2) was 48800 ± 27800 ng·h/mL. It also gave a Cmax ([2]; human, plasma, po, 135 mg/m2) of 7500 ± 2700 ng/mL, a Tmax ([2]; human, plasma, po, 135 mg/m2) of 1 to 4 h and a half-life ([2]; human, plasma, po, 135 mg/m2) of 336 ± 276 min. The Dose-limiting toxicities ([3]; 2 patients evaluable for DLT, cycle 1, 135 mg/m^2/dose BID) was “no dose-limiting toxicities”, the “Hematologic toxicity (overall)” value ([3]; 6 patients evaluable for toxicity, 135 mg/m^2/dose BID) was “Minimal hematologic toxicity” and the “Patients with grade 1/2 anemia” value ([3]; number of patients, 6 evaluable for toxicity) was 3. The “Allergic reaction leading to removal from study” value ([3]; one patient (biallelic tumor loss of ATM), first dose, recurring upon rechallenge) was “acute allergic reaction (hives)”.
